Neddylation inh = inhibitors of human cullin neddylation; P61081+Q13564; TR-FRET cullin neddylation, biochemical; calls only at 25 µM; 360,000 compounds, 0.58% hits; AID 651699; in the data active = inhibition above about 36%
UBC13 inh = human UBC13 polyubiquitination inhibition; P61088; UBC13 polyubiquitin chain formation, TR-FRET; inhibition, % at 20 µM; 330,000 compounds, 0.47% hits; AID 485273; in the data active = inhibition above about 45%, passing the limit was not always enough
Target sequence (P61088 whole entry, looked up): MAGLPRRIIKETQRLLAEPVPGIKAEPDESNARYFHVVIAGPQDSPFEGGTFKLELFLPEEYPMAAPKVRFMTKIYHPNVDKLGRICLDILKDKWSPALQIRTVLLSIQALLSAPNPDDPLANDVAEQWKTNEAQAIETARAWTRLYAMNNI
RAD54 branch = RAD54 (human) branch migration inhibition; Q92698; RAD54 Holliday junction branch migration, FAM/BHQ fluorescence; inhibition, % at 10.4 µM; 360,000 compounds, 0.14% hits;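 active = mean normalized replicate activity at least 40 and at least half of replicates scoring 40 or more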;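 note: inhibitors cause a drop in the FAM fluorescence signal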
DNA FID counter = displaces DNA intercalator in HCV helicase counter-screen. 290,000 compounds, 0.17% hits. inhibition, % at 7.9 µM. AID 1845. DNA fluorescent intercalator displacement, fluorescence; in the data active = inhibition above about 37%;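 note: higher means more ethidium bromide displaced from hairpin DNA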
Apaf-1 inh = inhibitors of human Apaf-1 apoptosome | O14727 | reconstituted apoptosome caspase-3 activity, DEVD-Rh110 fluorescence | inhibition, % at 20 µM | 330,000 compounds, 0.71% hits | AID 489030; active = inhibition of at least 40% at 20 µM
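Material: reconstituted apoptosome with Apaf-1, cytochrome c, caspase-9, procaspase-3, dATP / Buffer or medium: pH 7.5 Hepes buffer with CHAPS, BSA, DTT / Also added: cytochrome c with DEVD-Rh110 / Schedule: compound with Apaf-1, dATP, procaspase-3 30 min, then 50 min reaction, room temperature / Technique: rhodamine 110 fluorescence at Ex 480/Em 540 nm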
RAD52 anneal inh = blocks human RAD52 DNA annealing; recombinant RAD52 DNA annealing, FRET fluorescence; inhibition, % at 18.7 µM; 360,000 compounds, 0.46% hits; AID 651710;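 active = every replicate showing at least 50% inhibition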
Target sequence (P43351 whole entry, looked up): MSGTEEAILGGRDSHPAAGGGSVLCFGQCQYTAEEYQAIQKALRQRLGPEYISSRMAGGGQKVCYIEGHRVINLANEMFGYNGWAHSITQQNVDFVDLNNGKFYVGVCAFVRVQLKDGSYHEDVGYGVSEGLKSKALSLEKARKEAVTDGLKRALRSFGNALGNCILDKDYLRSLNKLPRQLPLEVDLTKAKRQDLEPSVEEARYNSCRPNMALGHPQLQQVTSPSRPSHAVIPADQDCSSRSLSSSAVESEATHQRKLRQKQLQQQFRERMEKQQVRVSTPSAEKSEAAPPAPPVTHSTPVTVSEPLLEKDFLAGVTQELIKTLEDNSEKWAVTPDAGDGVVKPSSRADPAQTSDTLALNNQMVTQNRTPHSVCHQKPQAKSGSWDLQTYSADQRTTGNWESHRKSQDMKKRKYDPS
Apaf-1 inh conf2 = confirmation of Apaf-1 inhibitors; shares compounds with Apaf-1 inh; inhibition, % at 20 µM; 1,800 compounds, 25% hits; AID 504614; reconstituted apoptosome, caspase-3 DEVD-Rh110 fluorescence;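 active = mean inhibition of at least 40% at 20 µM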
Rh110 quench = Rh110 signal interference in Apaf-1 inhibitor counter-screen. shares compounds with Apaf-1 inh. Rh110 fluorescence interference, quenched caspase reaction. activation (fluorescence interference), % at 20 µM. 1,800 tested, under 10 active;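 active = signal rise of 40% or more at 20 µM, treated as a fluorescence artifact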
Apaf1 inh interf = shows fluorescence interference in the Apaf-1 inhibitor assay format; shares compounds with Apaf-1 inh; fluorescence interference counterscreen, Apaf-1 assay format; IC50, µM; 460 tested, under 10 active; AID 588538; call rule not given here
A number is an active result; 0 = inactive; - = no result given; + = active, no number. A selection: hits, their analogues and other compounds. The true share with any hit is near 1.6%.

SMILES	Neddylation inh	UBC13 inh	RAD54 branch	DNA FID counter	Apaf-1 inh	RAD52 anneal inh	Apaf-1 inh conf2	Rh110 quench	others
C[C@H](CO)N1C[C@H](C)[C@@H](CN(C)C(=O)CC2CC2)Oc2cc(-c3cccnc3)ccc2S1(=O)=O	-	-	0	-	-	0	-	-
O=C(C1CC1)N1CC(=O)N2[C@H](C1)[C@H](c1ccc(C#CCc3ccccc3)cc1)[C@@H]2CO	-	-	-	-	-	0	-	-
COc1ccc(CCN2C(=O)c3[nH]nc(-c4ccccc4O)c3C2c2cccc(Cl)c2)cc1 (stereo not drawn)	0	0	-	0	41	-	0	0
c1ccc(-c2sc3ccccc3c2-c2ccc(OCCN3CCOCC3)cc2)cc1	0	0	0	-	0	-	-	-
COC(=O)C1CCN(c2ccc([N+](=O)[O-])cc2)CC1	0	0	-	0	0	0	-	-
COc1cc2cc(NC(C)=O)cc(NCc3ccccc3)c2cc1OC	0	0	0	0	88	0	0	0	Apaf1 inh interf=0
COC(=O)CCC(=O)OC1(C)C(=O)C2=CN(C3CCCC3)C(c3ccc(OC)cc3)=CC2=C(Br)C1=O (stereo not drawn)	0	0	0	-	64	0	77	0	Apaf1 inh interf=0
CCCCN(CC)CCNC(=O)c1cc2c(-c3ccccc3F)nn(C)c2s1	-	0	0	0	0	0	-	-
Cc1ccc(NC2=C(N3CCCCC3)C(=O)c3ccccc3C2=O)cc1	0	0	-	0	81	-	95	0	Apaf1 inh interf=0
C[C@H]1CN([C@@H](C)CO)C(=O)c2cc(NC(=O)NC3CCCCC3)ccc2O[C@@H]1CN(C)Cc1ccc(C(F)(F)F)cc1	-	-	0	-	-	0	-	-
COc1ccc(NC(=O)N2[C@@H]3CNC[C@H]2C3c2ccc(-c3ccc(OC)cc3)cc2)cc1 (stereo partly drawn)	-	-	-	-	-	0	-	-
CCCCNc1cc(NC(C)=O)cc2cc(OC)c(OC)cc12	0	0	0	0	62	-	83	0	Apaf1 inh interf=0
COc1ccc(NC(=O)N(C)C[C@H]2Oc3ccc(NC(=O)Cn4cnnn4)cc3C(=O)N([C@@H](C)CO)C[C@H]2C)cc1	-	-	0	-	-	0	-	-
CC(C(=O)NC(=O)NC1CCCCC1)N(C)CC(=O)Nc1ccc(F)c(F)c1F (stereo not drawn)	0	0	-	-	46	0	0	0
Oc1cccc2c(NC(=S)Nc3ccc(OC(F)F)cc3)cccc12	0	0	-	0	65	0	0	0
CNc1nc(Oc2ccc3sc(C)nc3c2)c2sccc2n1	0	-	0	-	-	0	-	-
Cc1onc(-c2ccccc2Cl)c1C(=O)NCc1ccc2c(c1)cc(C)n2C	0	0	0	-	53	0	0	0
O=C1C(Nc2ccccc2)=C(N2CCCCC2)C(=O)c2ccccc21	0	0	-	0	93	-	90	0	Apaf1 inh interf=0
COc1ccc(/C=N/Nc2cc(N(C)C)nc(N(C)C)n2)cc1	0	0	-	0	97	0	95	0	Apaf1 inh interf=0
C/C(Cl)=C\Cn1c(O)c(N=NC(N)=S)c2cc(Br)ccc21	0	0	0	0	0	0	-	-
COc1ccc(CN2C[C@@H](O)COC[C@@H]3O[C@@H](CC(=O)N4CCc5ccccc5C4)CC[C@H]32)cc1	-	-	0	-	-	0	-	-
Cc1cc2cc(CNC(=O)Nc3ccc(Cl)c(Cl)c3)ccc2n1C	0	0	0	0	62	0	0	0
c1cc2c3c(cccc3c1)NC1(CCCCCC1)N2	0	0	0	0	49	-	57	0	Apaf1 inh interf=0
COc1cc(OC)c2c(-c3ccccc3)cc(=O)oc2c1C(CC(=O)N1CCCC1)c1ccc2c(c1)OCO2 (stereo not drawn)	0	0	0	-	0	0	-	-
CCCNC(=O)C[C@H]1CC[C@@H]2[C@@H](COc3ccc(NC(=O)CC)cc3C(=O)N2C)O1	-	-	0	-	-	0	-	-
SMILES	Neddylation inh	UBC13 inh	RAD54 branch	DNA FID counter	Apaf-1 inh	RAD52 anneal inh	Apaf-1 inh conf2	Rh110 quench	others
COc1ccc(S(=O)(=O)Nc2ccc3c(c2)C(=O)N([C@@H](C)CO)C[C@@H](C)[C@H](CN(C)C(=O)Nc2ccccc2)OCCCC[C@@H](C)O3)cc1	-	-	0	-	-	0	-	-
Cn1c(CN2CCCC2)nc2cc(NC(=O)COc3ccccc3)ccc21	0	0	0	0	53	-	0	0
Clc1ccc(/C=N/Nc2ncnc3ccccc23)cc1Cl	0	0	0	0	43	-	0	0
Cc1[nH]n(-c2ccccc2)c(=O)c1N=Nc1cccc(S(=O)(=O)N2CCOCC2)c1	0	0	-	0	46	0	0	0
C/C(=N\NC(=O)C1CC1)c1ccc(NC(=O)c2ccc(Br)o2)cc1	-	0	-	0	0	0	-	-
O=C(CCCCn1c(=O)[nH]c2ccccc2c1=O)NC1CCN(Cc2ccccc2)CC1	0	0	0	0	0	0	-	-
O=C1C(Nc2cccc(O)c2)=C(N2CCCCC2)C(=O)c2ccccc21	0	0	0	0	88	-	91	0	Apaf1 inh interf=0
CN(C)CCCN(C(=O)c1ccc(S(=O)(=O)N2CCc3ccccc32)cc1)c1nc2ccc(F)cc2s1	0	0	0	0	0	0	-	-
CC1C=NC(S(=O)(=O)N2CC[C@@H]3[C@H](CO)N(C)c4ccc(C#Cc5cccnc5)cc4[C@@H]32)=N1 (stereo partly drawn)	-	-	0	-	-	-	-	-
c1cc2c3c(cccc3c1)NC1(CCC3(CC1)Nc1cccc4cccc(c14)N3)N2	+	0	0	0	40	0	45	0	Apaf1 inh interf=0
C[C@H](CO)N1C[C@H](C)[C@H](CN(C)Cc2ccccc2)Oc2ccc(NC(=O)C3CC3)cc2C1=O	-	-	0	-	-	0	-	-
c1cc2c3c(cccc3c1)NC1(CCCCC1)N2	0	0	0	0	0	0	-	-
CC(C)(C)NC(=O)C[C@H]1C[C@H](C(=O)N2CCOCC2)[C@@]2(CCC3CCCC3)c3[nH]c4ccc(Cl)cc4c3CCN2C1=O	0	-	0	-	44.3	-	0	0
C=CCNC(=O)c1c(N)n(-c2cccc(S(N)(=O)=O)c2)c2nc3ccccc3nc12	-	0	0	0	60.9	-	0	0
O=C(C[C@H]1C=C[C@@H](NC(=O)C2CCOCC2)[C@@H](CO)O1)Nc1nccs1	-	-	-	-	-	0	-	-
C[C@@]12CCC=C[C@H]1[C@H](c1ccc3ccccc3c1Br)N(Cc1ccccc1)C2=O	0	0	0	-	49	0	50	0	Apaf1 inh interf=0
CCOc1ccc(OCCSc2ccc(S(=O)(=O)N3CCN(C)CC3)cn2)cc1	0	0	0	-	55	0	0	0
Cc1cc(C(=O)OCC(=O)NC2CCCCC2C)c2ccccc2n1 (stereo not drawn)	0	0	0	-	0	0	-	-
COc1ccc(-c2cc(-c3ccc(F)cc3)nc(N3CCN(C)CC3)n2)cc1	0	0	0	0	65.3	-	0	0
Cc1nn(CCc2nn[nH]n2)c2nc(-c3ccc(C4CCCCC4)cc3)cc(C(F)(F)F)c12	-	0	-	0	60	0	0	0
C[C@@H]1CN([C@@H](C)CO)C(=O)c2cc(C#Cc3ccncc3)cnc2O[C@H]1CN(C)CC1CCOCC1	-	-	0	-	-	0	-	-

Source: PubChem BioAssay
